Measurements published in ChEMBL document CHEMBL2034836, “Synthesis and anti-HIV activities of glutamate and peptide conjugates of nucleoside reverse transcriptase inhibitors” (J Med Chem, 2012).

How the values were obtained:
HeLa = test: Cytotoxicity against human HeLa P4/R5 cells after 48 hrs by MTT assay; type: cell-based; conditions: read-out: EC50 (the source's name)
Method in brief: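 Same P4R5 MAGI cell design as the infection assay but without virus; viability read by MTT tetrazolium reduction; each concentration tested in triplicate wells.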

[1] = system: Human immunodeficiency virus 1; test: Antiviral activity against HIV1 3B infected in HeLa P4/R5 cells assessed as reduction of viral infection incubated for 2 hrs followed by incubated in drug-free medium for 46 hrs by single round infection beta-galactosidase reporter gene assay; type: functional, organism-based; conditions: Human immunodeficiency virus 1, 3B
Method in brief: (§1)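 P4R5 MAGI cells (CD4 and coreceptors, HIV-1 LTR–β-galactosidase reporter) seeded at 1.2 × 10^4 cells/well ~18 h before infection; exposed 2 h at 37 °C to cell-free X4 IIIB or R5 BaL virus with or without compound, washed, cultured 46 h more; β-galactosidase chemiluminescent read-out. Infection reduction relative to untreated; EC50 by regression; triplicate wells; dextran sulfate control.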

[2] = system: Human immunodeficiency virus 1; test: Antiviral activity against HIV1 BaL infected in HeLa P4/R5 cells assessed as reduction of viral infection incubated for 2 hrs followed by incubated in drug-free medium for 46 hrs by single round infection beta-galactosidase reporter gene assay; type: functional, organism-based; conditions: Human immunodeficiency virus 1, BaL; method in brief: as §1
[3] = system: Human immunodeficiency virus 1; test: Antiviral activity against NNRTI-resistant HIV1 clade B A-17 clinical isolate infected in PHA-P-stimulated human PBMC assessed as reverse transcriptase activity incubated for 6 hrs followed by incubated in drug-free medium for 6 days by multiround infection assay; type: functional, organism-based; conditions: Human immunodeficiency virus 1, clade B A-17
[4] = system: Human immunodeficiency virus 1; test: Ratio of lamivudine EC50 to compound EC50 for HIV1 3B infected in HeLa P4/R5 cells; type: functional
[5] = system: Human immunodeficiency virus 1; test: Ratio of lamivudine EC50 to compound EC50 for HIV1 BaL infected in HeLa P4/R5 cells; type: functional
[6] = system: Human immunodeficiency virus 1; test: Antiviral activity against wild type HIV1 clade C 98USMSC5016 clinical isolate infected in PHA-P-stimulated human PBMC assessed as reverse transcriptase activity incubated for 6 hrs followed by incubated in drug-free medium for 6 days by multiround infection assay; type: functional, organism-based; conditions: Human immunodeficiency virus 1, clade C 98USMSC5016
[7] = system: Human immunodeficiency virus 1; test: Antiviral activity against wild type HIV1 clade B 94US3393IN clinical isolate infected in PHA-P-stimulated human PBMC assessed as reverse transcriptase activity incubated for 6 hrs followed by incubated in drug-free medium for 6 days by multiround infection assay; type: functional, organism-based; conditions: Human immunodeficiency virus 1, clade B 94US3393IN
[8] = system: Human immunodeficiency virus 1; test: Ratio of zidovudine EC50 to compound EC50 for HIV1 BaL infected in HeLa P4/R5 cells; type: functional
[9] = system: Human immunodeficiency virus 1; test: Antiviral activity against multidrug-resistant HIV1 clade B 4775-5 clinical isolate infected in PHA-P-stimulated human PBMC assessed as reverse transcriptase activity incubated for 6 hrs followed by incubated in drug-free medium for 6 days by multiround infection assay; type: functional, organism-based; conditions: Human immunodeficiency virus 1, clade B 4775-5
[10] = system: Human immunodeficiency virus 1; test: Ratio of zidovudine EC50 to compound EC50 for HIV1 3B infected in HeLa P4/R5 cells; type: functional

Compound | EC50 [1] | EC50 [2] | CC50 (HeLa) | other results
CCCCCCCCCCCCCC(=O)NCCCC[C@H](NC(=O)[C@H](CCC(=O)OC[C@H]1O[C@@H](n2cc(C)c(=O)[nH]c2=O)C[C@@H]1F)NC(=O)CCCCCCCCCCCCC)C(=O)O | 26.8 µM | 29.1 µM | > 108 µM | –
CCCCCCCCCCCCCC(=O)NCCCC[C@H](NC(=O)CCNC(=O)[C@H](CCC(=O)OC[C@H]1O[C@@H](n2cc(C)c(=O)[nH]c2=O)C[C@@H]1F)NC(C)=O)C(=O)O | 10.6 µM | 6.9 µM | > 121 µM | –
CCCCCCCCCCCCCC(=O)OC[C@H](NC(C)=O)C(=O)NCCC(=O)N[C@@H](CCC(=O)OC[C@H]1O[C@@H](n2cc(C)c(=O)[nH]c2=O)C[C@@H]1N=[N+]=[N-])C(=O)NCC(=O)O | 63.1 µM | 86.4 µM | > 116 µM | –
CC(=O)N[C@@H](CCC(=O)OC[C@H]1O[C@@H](n2cc(C)c(=O)[nH]c2=O)C[C@@H]1F)C(=O)OC[C@H]1O[C@@H](n2cc(C)c(=O)[nH]c2=O)C[C@@H]1N=[N+]=[N-] | 13.5 µM | 13.1 µM | > 151 µM | –
Cc1cn([C@H]2C[C@H](N=[N+]=[N-])[C@@H](COC(=O)CC[C@H](NC(=O)CCC(=O)OC[C@H]3O[C@@H](n4cc(C)c(=O)[nH]c4=O)C[C@@H]3F)C(=O)OC[C@@H]3O[C@H](n4ccc(N)nc4=O)CS3)O2)c(=O)[nH]c1=O | 0.9 µM | 1.4 µM | > 107 µM | IC50 [3]: 0.0129 µM; IC90 [3]: 0.0283 µM; Ratio EC50 [4]: 36; Ratio EC50 [5]: 8; IC50 [6]: 0.0227 µM; IC90 [6]: 0.0845 µM; IC50 [7]: 0.0267 µM; IC90 [7]: 0.161 µM; Ratio EC50 [8]: 10; IC50 [9]: 0.0059 µM; IC90 [9]: 0.046 µM; Ratio EC50 [10]: 12
Cc1cn([C@H]2C[C@H](F)[C@@H](CO)O2)c(=O)[nH]c1=O [ALOVUDINE] | 0.8 µM | 0.4 µM | – | IC50 [3]: 0.026 µM; IC90 [3]: 0.0872 µM; IC50 [6]: 0.002 µM; IC90 [6]: 0.0123 µM; IC50 [7]: 0.002 µM; IC90 [7]: 0.0204 µM; IC50 [9]: 0.107 µM; IC90 [9]: 1.06 µM
Nc1nc(=O)n([C@@H]2CS[C@H](CO)O2)cc1F [EMTRICITABINE] | 2 µM | 0.8 µM | – | –
Nc1ccn([C@@H]2CS[C@H](CO)O2)c(=O)n1 [LAMIVUDINE] | 32.7 µM | 11.3 µM | – | –
Cc1cn([C@H]2C[C@H](N=[N+]=[N-])[C@@H](CO)O2)c(=O)[nH]c1=O [ZIDOVUDINE] | 10.8 µM | 14.2 µM | – | IC90 [3]: 0.152 µM; IC90 [6]: 0.0342 µM; IC90 [7]: 0.0213 µM; IC90 [9]: 10.7 µM

Continued, in another order:

EC50 [1] | EC50 [2] | Compound | CC50 (HeLa) | other results
11.1 µM | 6.9 µM | CCCCCCCCCCCCCC(=O)OC[C@H](NC(C)=O)C(=O)NCCC(=O)N[C@@H](CCC(=O)OC[C@H]1O[C@@H](n2cc(C)c(=O)[nH]c2=O)C[C@@H]1F)C(=O)NCC(=O)O | > 119 µM | –
2.4 µM | 3.6 µM | CCCCCCCCCCCCCC(=O)N[C@@H](CCC(=O)OC[C@H]1O[C@@H](n2cc(C)c(=O)[nH]c2=O)C[C@@H]1F)C(=O)OC[C@H]1O[C@@H](n2cc(C)c(=O)[nH]c2=O)C[C@@H]1N=[N+]=[N-] | > 120 µM | –
2 µM | 2.7 µM | CCCCCCCCCCCCCC(=O)N[C@@H](CCC(=O)OC[C@H]1O[C@@H](n2cc(C)c(=O)[nH]c2=O)C[C@@H]1F)C(=O)OC[C@@H]1O[C@H](n2ccc(N)nc2=O)CS1 | > 126 µM | –
17 µM | 12.3 µM | CC(=O)N[C@@H](CCC(=O)OC[C@H]1O[C@@H](n2cc(C)c(=O)[nH]c2=O)C[C@@H]1F)C(=O)OC[C@@H]1O[C@H](n2ccc(N)nc2=O)CS1 | > 160 µM | –
6 µM | 6.5 µM | CCCCCCCCCCCCCC(=O)N[C@@H](CCC(=O)OC[C@H]1O[C@@H](n2cc(C)c(=O)[nH]c2=O)C[C@@H]1N=[N+]=[N-])C(=O)OC[C@@H]1O[C@H](n2ccc(N)nc2=O)CS1 | > 122 µM | –
12 µM | 13.4 µM | CC(=O)N[C@@H](CCC(=O)OC[C@H]1O[C@@H](n2cc(C)c(=O)[nH]c2=O)C[C@@H]1N=[N+]=[N-])C(=O)OC[C@@H]1O[C@H](n2ccc(N)nc2=O)CS1 | > 154 µM | –
6.3 µM | 7.7 µM | CCCCCCCCCCCCCC(=O)N[C@@H](CCC(=O)O)C(=O)OC[C@H]1O[C@@H](n2cc(C)c(=O)[nH]c2=O)C[C@@H]1F | > 51 µM | –
0.6 µM | 0.3 µM | CCCCCCCCCCCCCC(=O)N[C@@H](CCC(=O)OC[C@@H]1O[C@H](n2ccc(N)nc2=O)CS1)C(=O)OC[C@H]1O[C@@H](n2cc(C)c(=O)[nH]c2=O)C[C@@H]1F | > 38 µM | –
0.4 µM | 0.1 µM | CCCCCCCCCCCCCC(=O)N[C@@H](CCC(=O)OC[C@@H]1O[C@H](n2cc(F)c(N)nc2=O)CS1)C(=O)OC[C@H]1O[C@@H](n2cc(C)c(=O)[nH]c2=O)C[C@@H]1F | > 37 µM | –
